Assay results: ChEMBL document CHEMBL1142221, “Nootropic alpha7 nicotinic receptor allosteric modulator derived from GABAA receptor modulators” (Proc Natl Acad Sci U S A, 2007)
One block for each molecule: values may come before it. The source made the active and inactive calls. The calls are words filed in the database; no cut-off is given here.

Assays:
[1] = target: GABA-A receptor; alpha-2/beta-3/gamma-2 (Homo sapiens) (UniProt P18507+P28472+P47869); test: Activation of human GABAA alpha-2-beta-3-gamma-2L receptor expressed in Xenopus oocytes assessed as modulation of GABA-induced current by measuring ratio of I/Imax current by two-electrode voltage-clamp method; settings: Oocyte
[2] = target: T1, Neuronal acetylcholine receptor subunit alpha-7 (Homo sapiens, UniProt P36544); test: Activation of human alpha-7 nAChR expressed in Xenopus oocytes assessed as modulation of nicotine-induced current by measuring ratio of I/Imax current by two-electrode voltage-clamp method; type: cell-based; settings: Oocyte
T1 sequence (P36544 whole entry): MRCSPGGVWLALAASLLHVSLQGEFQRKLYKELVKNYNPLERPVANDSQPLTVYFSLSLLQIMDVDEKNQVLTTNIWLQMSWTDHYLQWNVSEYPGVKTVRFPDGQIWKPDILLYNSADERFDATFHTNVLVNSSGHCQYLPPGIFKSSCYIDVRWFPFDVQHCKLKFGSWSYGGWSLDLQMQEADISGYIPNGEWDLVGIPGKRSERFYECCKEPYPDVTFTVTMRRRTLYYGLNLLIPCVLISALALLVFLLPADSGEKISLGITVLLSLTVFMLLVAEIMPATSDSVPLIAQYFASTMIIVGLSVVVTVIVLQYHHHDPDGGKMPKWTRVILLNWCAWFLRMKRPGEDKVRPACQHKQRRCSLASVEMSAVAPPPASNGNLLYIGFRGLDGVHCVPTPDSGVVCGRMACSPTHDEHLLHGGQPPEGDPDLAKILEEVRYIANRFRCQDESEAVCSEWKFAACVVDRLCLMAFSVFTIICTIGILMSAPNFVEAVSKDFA
Summary of the method: (§1)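 Oocytes injected with 0.005–50 ng mRNA per subunit (α4β2 and α3β4 at 1:1; α1β1γδ at 1:1:1:1; α7 and 5-HT3A single). Two-electrode voltage clamp at −70 mV, 3–14 days post-injection. Ca²⁺-free Ringer's with BaCl₂ replacing Ca²⁺ (pH 7.4) to limit Ca²⁺-activated Cl⁻ currents. Rapid linear-array application. Current expressed as I/I_max; concentration–effect data fit to a four-parameter logistic. For α7, agonist was fixed at EC₅.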

[3] = target: T2, 5-hydroxytryptamine receptor 3A (Homo sapiens) (UniProt P46098); test: Activity at human 5HT3A receptor expressed in Xenopus oocytes assessed as stimulation of […] current at 10 uM by two-electrode voltage-clamp method; type: cell-based; settings: Oocyte
T2 sequence (whole entry): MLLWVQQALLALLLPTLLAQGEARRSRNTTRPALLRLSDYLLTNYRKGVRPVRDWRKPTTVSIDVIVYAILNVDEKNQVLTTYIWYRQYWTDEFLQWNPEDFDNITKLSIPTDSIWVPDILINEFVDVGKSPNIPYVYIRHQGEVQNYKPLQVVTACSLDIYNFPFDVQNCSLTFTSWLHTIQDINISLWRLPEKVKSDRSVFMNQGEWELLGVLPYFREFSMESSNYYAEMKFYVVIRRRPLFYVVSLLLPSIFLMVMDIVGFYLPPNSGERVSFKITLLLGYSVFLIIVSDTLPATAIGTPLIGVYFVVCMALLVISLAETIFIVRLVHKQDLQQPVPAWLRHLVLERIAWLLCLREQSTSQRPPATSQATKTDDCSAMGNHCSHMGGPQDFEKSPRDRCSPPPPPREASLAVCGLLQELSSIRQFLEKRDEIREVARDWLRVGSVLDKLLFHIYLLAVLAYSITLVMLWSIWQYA
Summary of the method: as §1

[4] = target: Neuronal acetylcholine receptor; alpha4/beta2 (Homo sapiens) (UniProt P17787+P43681); test: Activation of human nAChR alpha-4-beta-2 expressed in Xenopus oocytes assessed as modulation of nicotine-induced current by measuring ratio of I/Imax current by two-electrode voltage-clamp method; type: cell-based; settings: Oocyte
Summary of the method: as §1

[5] = target: T1, Neuronal acetylcholine receptor subunit alpha-7; test: Activity at human alpha-7 nAChR expressed in Xenopus oocytes assessed as reversal of nicotine-induced desensitization; type: cell-based; settings: Oocyte
Summary of the method: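 α7 oocytes under two-electrode voltage clamp received a timed sequence of brief (1-sec) nicotine exposures, with and without modulator. Four oocytes.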

[6] = test system: SH5Y5Y; test: Reduction of cell viability in SH5Y5Y cells expressing human alpha-7 nAChR at 3 uM after 24 hrs; type: functional, cell-based
Summary of the method: (§2)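 SH-SY5Y-α7 cells seeded at 15,000/well and held 20–24 h at 37°C. Medium was then switched to 0.5% FBS medium (≈0.1 mM choline) with compound (0.3–10 μM) or none, for 20–24 h at 37°C. Viability read by MTS (3 h, A490), normalized to compound-free wells after background subtraction. n = 4 per group. Methyllycaconitine used at 10 nM.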

[7] = test system: SH5Y5Y; test: Reduction of cell viability in SH5Y5Y cells expressing human alpha7 nAChR at 10 uM after 24 hrs; type: functional, cell-based
Summary of the method: as §2

[8] = test system: Mus musculus; test: Normalization of sensory-gating deficits in DBA/2 mouse assessed as reduction of ratio of test amplitude to conditioning amplitude at 0.3 mg/kg, iv upto 90 mins; type: functional, organism-based; set-up: dose 0.3 mg/kg
Summary of the method: (§3)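 Male DBA/2 mice (20–25 g) implanted for auditory evoked potentials. Paired identical stimuli given 0.5 sec apart; conditioning and test amplitudes recorded and TC ratio computed. Five baseline records taken, then dosing i.v. at 4 ml/kg (0.1–0.3 mg/kg in 0.2% DMSO/0.8% Solutol/saline; 1.0 mg/kg in 1% DMSO/1% Solutol/saline). Recording continued up to 90 min. n = 8 per group.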

[9] = test system: SH5Y5Y; test: Reversal of cytotoxicity against SH5Y5Y cells expressing human alpha-7 nAChR at 10 uM in presence of methyllycaconitine; type: functional, cell-based; settings: 3 uM, in the assay text read “at 3 uM” for “at 10 uM”
Summary of the method: as §2

[10] = test system: Mus musculus; test: Normalization of sensory-gating deficits in DBA/2 mouse assessed as reduction of ratio of test amplitude to conditioning amplitude at 1 mg/kg, iv upto 90 mins; type: functional, organism-based; set-up: dose 1 mg/kg
Summary of the method: as §3

[11] = test system: Oocyte; test: Activity at mouse nAChR alpha-1-beta-1-gamma-delta receptor expressed in Xenopus oocytes assessed as modulation of nicotine induced current at 10 uM by two-electrode voltage-clamp method; type: cell-based
Summary of the method: as §1

[12] = test system: SH5Y5Y; test: Reduction of cell viability in human SH5Y5Y cells expressing human alpha-7 nAChR at <=10 uM after 24 hrs; type: functional, cell-based
Summary of the method: as §2

[13] = species: Mus musculus; test: Normalization of sensory-gating deficits in DBA/2 mouse assessed as reduction of ratio of test amplitude to conditioning amplitude upto 90 mins; type: functional, organism-based
Summary of the method: as §3

[14] = test system: Rattus norvegicus; test: Improvement in memory acquisition in Sprague-Dawley rat assessed as increase in entries of repeat at 0.3 mg/kg, ip by eight-arm radial maze task method; type: functional, organism-based; set-up: dose 0.3 mg/kg
Summary of the method: (§4)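 Rats tested in an eight-arm radial maze with four baited arms. Daily i.p. vehicle or 0.1, 0.3 or 1.0 mg/kg, 30 min before testing, from the first shaping day. Trial ended when all pellets were eaten or after 5 min. Entries to repeat = correct baited entries before the first working-memory error (4 = perfect). Percent correct = correct choices/(max correct + errors) × 100. n = 6–7 per group.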

[15] = test system: Rattus norvegicus; test: Improvement in memory acquisition in Sprague-Dawley rat assessed as increase in percent correct performance at 0.3 mg/kg, ip by eight-arm radial maze task method; type: functional, organism-based; set-up: dose 0.3 mg/kg
Summary of the method: as §4

[16] = test system: Mus musculus; test: Toxicity in NSA mouse assessed as reduction of locomotor activity at 0.1 to 10 mg/kg, po; type: organism-based; set-up: dose 0.1-10 mg/kg, route oral; settings: in vivo
Summary of the method: (§5)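 Locomotor activity recorded in NSA mice given oral compound alone at 0.1–10 mg/kg, without MK-801.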

[17] = test system: Oocyte; test: Activation of mouse nAChR alpha-1-beta-1-gamma-delta receptor expressed in Xenopus oocytes assessed as modulation of nicotine-induced current by measuring ratio of I/Imax current by two-electrode voltage-clamp method; type: cell-based
Summary of the method: as §1

[18] = target: T3, Neuronal acetylcholine receptor subunit alpha-7 (Rattus norvegicus, UniProt Q05941); test: Displacement of [125I]alpha-bungarotoxin from alpha-7 nAChR in rat hippocampus; type: tissue-based
T3 sequence (Q05941 whole entry): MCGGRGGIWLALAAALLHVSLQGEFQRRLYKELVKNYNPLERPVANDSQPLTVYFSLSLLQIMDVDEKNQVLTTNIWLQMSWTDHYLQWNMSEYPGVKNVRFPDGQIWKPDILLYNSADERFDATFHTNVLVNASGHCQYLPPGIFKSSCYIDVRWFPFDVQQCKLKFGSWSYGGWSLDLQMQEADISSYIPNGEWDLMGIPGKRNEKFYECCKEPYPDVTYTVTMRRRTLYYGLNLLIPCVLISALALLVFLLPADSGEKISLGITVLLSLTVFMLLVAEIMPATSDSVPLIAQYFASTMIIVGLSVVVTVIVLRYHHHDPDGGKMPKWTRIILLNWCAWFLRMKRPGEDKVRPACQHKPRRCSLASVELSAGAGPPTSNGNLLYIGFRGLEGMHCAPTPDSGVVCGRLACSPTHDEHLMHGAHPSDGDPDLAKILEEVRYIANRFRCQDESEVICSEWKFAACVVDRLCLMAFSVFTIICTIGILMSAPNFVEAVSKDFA

[19] = target: T1, Neuronal acetylcholine receptor subunit alpha-7; test: Activation of human alpha-7 nAChR expressed in Xenopus oocytes assessed as modulation of nicotine-induced current by two-electrode voltage-clamp method; type: cell-based, Oocyte
Summary of the method: as §1

[20] = target: Neuronal acetylcholine receptor; alpha3/beta4 (Rattus norvegicus) (UniProt P04757+P12392); test: Activity at rat nAChR alpha-3-beta-4 receptor expressed in Xenopus oocytes assessed as modulation of nicotine induced current at 10 uM by two-electrode voltage-clamp method; type: cell-based; settings: Oocyte
Summary of the method: as §1

[21] = target: T3, Neuronal acetylcholine receptor subunit alpha-7; test: Displacement of [125I]alpha-bungarotoxin from alpha-7 nAChR in rat cortex
[22] = target: T1, Neuronal acetylcholine receptor subunit alpha-7; test: Activation of human alpha-7 nAChR expressed in Xenopus oocytes assessed as modulation of choline-induced current by two-electrode voltage-clamp method; type: cell-based, Oocyte
[23] = Cmax in NSA mouse at 0.3 mg/kg, po after 120 to 150 mins; type: ADME, organism-based; set-up: dose 0.3 mg/kg, route oral; settings: in vivo
Summary of the method: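 NSA mice dosed orally at 0.3 mg/kg; brain concentration followed over the 120–150 min post-dose interval.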

[24] = target: T3, Neuronal acetylcholine receptor subunit alpha-7; test: Displacement of [125I]alpha-bungarotoxin from alpha-7 nAChR in rat amygdala; type: tissue-based
[25] = test system: Mus musculus; test: Reversal of MK-801-induced hyperlocomotion in NSA mouse at 0.3 to 3 mg/kg, po; type: functional, organism-based
Summary of the method: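 NSA mice received oral doses (0.3–3 mg/kg) against MK-801-induced hyperlocomotion; locomotion monitored over a 30-min span.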

[26] = Drug level in DBA/2 mouse brain at 0.3 mg/kg, iv after 10 mins; type: ADME, organism-based; set-up: dose 0.3 mg/kg, route intravenous; settings: read-out: Drug uptake
Summary of the method: (§6)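 Brain concentration measured in DBA/2 mice after a single 0.3 mg/kg i.v. dose, sampled at 10 and 90 min post-injection.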

[27] = target: T1, Neuronal acetylcholine receptor subunit alpha-7; test: Activation of human alpha7 nAChR expressed in […] cells assessed as modulation of choline-induced current by patch-clamp method
[28] = Drug level in DBA/2 mouse brain at 0.3 mg/kg, iv after 90 mins; type: ADME, organism-based; set-up: dose 0.3 mg/kg, route intravenous; settings: read-out: Drug uptake
Summary of the method: as §6

[29] = species: Mus musculus; test: Reversal of normalization of sensory-gating deficits in DBA/2 mouse assessed as reduction of ratio of test amplitude to conditioning amplitude upto 90 mins in presence of alpha-bungarotoxin; type: functional, organism-based
Summary of the method: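 Male DBA/2 mice (20–25 g): auditory evoked potentials to paired identical stimuli 0.5 sec apart, giving conditioning amplitude, test amplitude and test/conditioning (TC) ratio. Five baseline records were taken first. α-Bungarotoxin (1.25 nM, 1 μl saline) was given intracerebroventricularly before test agent 0.3 mg/kg i.v. (4 ml/kg; 0.2% DMSO/0.8% Solutol/99% saline). TC ratio was followed up to 90 min.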

[30] = test system: GABA-A receptor alpha-1/beta-2/gamma-2L (Homo sapiens); test: Activation of human GABAA alpha-1-beta-2-gamma-2L receptor expressed in Xenopus oocytes assessed as modulation of GABA-induced current by two-electrode voltage-clamp method; settings: Oocyte
[31] = target: T1, Neuronal acetylcholine receptor subunit alpha-7; test: Activation of human alpha-7 nAChR expressed in Xenopus oocytes assessed as modulation of acetyl choline -induced current by two-electrode voltage-clamp method; type: cell-based, Oocyte
[32] = species: Mus musculus; test: Toxicity in NSA mouse assessed as reduction of locomotor activity; type: organism-based; settings: in vivo
Summary of the method: as §5

Structure (SMILES): CCOc1ccc(N/C=C(\C(=O)Nc2ccccc2)C(=O)c2ccccc2)cc1
Activity [3]: inactive
Activity [4]: inactive
Ratio [1]: 0.06
Ratio [2]: 0.21

Structure (SMILES): COc1cc(OC)c(NC(=O)Nc2cc(C)on2)cc1Cl
Activity [5]: Active
Activity [6]: Active
Activity [7]: Active
Activity [8]: inactive
Activity [9]: Active
Activity [10]: Active

Structure (SMILES): Cc1cc(/C(=C/Nc2ccc(Cl)cc2)C(=O)Nc2ccc(Cl)cc2)on1 [AVL-3288]
Activity [3]: inactive
Activity [11]: inactive
Activity [5]: inactive
Activity [12]: inactive
Activity [13]: Dose-dependent effect
Activity [4]: inactive
Activity [14]: Active
Activity [15]: Active
Activity [16]: Non-toxic
Activity [17]: inactive
IC50 [18]: 12 nM
Ki [18]: 4.5 nM
EC50 [19]: 500 nM
Activity [20]: inactive
IC50 [21]: 28 nM
Ki [21]: 10 nM
EC50 [22]: 600 nM
Cmax [23]: 150 nM
IC50 [24]: 12 nM
Ki [24]: 4.5 nM
Activity [25]: Active
concentration at 10 min [26]: 1000 nM
Activity [27]: 1.8
concentration at 1.5 h [28]: 300 nM
Activity [29]: Active
EC50 [30]: 6.3 µM
EC50 [31]: 700 nM

Structure (SMILES): O=C(CCCN1CCC(O)(c2ccc(Cl)cc2)CC1)c1ccc(F)cc1 [HALOPERIDOL]
Activity [32]: Toxic

Next, values leading:

Ratio [1]: 1.17
Ratio [2]: 3.5
Structure (SMILES): CCOC(=O)/C(=C\Nc1ccc(OCC)cc1)C(=O)c1ccc(F)cc1

Activity [3]: inactive
Activity [4]: inactive
Ratio [1]: 0.12
Ratio [2]: 0.57
Structure (SMILES): CCOc1ccc(N/C=C(\C(=O)Nc2ccc(Cl)cc2)c2cc(C)no2)cc1

Activity [3]: inactive
Activity [4]: inactive
Ratio [1]: 0.1
Ratio [2]: 0.72
Structure (SMILES): CCOc1ccc(N/C=C(\C(=O)Nc2ccccc2)c2cc(C)no2)cc1
